Reference: ChEMBL document CHEMBL4052634, “Covalent inhibitors of LgtC: A blueprint for the discovery of non-substrate-like inhibitors for bacterial glycosyltransferases” (Bioorg Med Chem, 2017)
Active and inactive are the calls of the source. No cut-off for these calls is given here.

Legend:
[1] = Inhibition of Neisseria meningitidis alpha-1,4-galactosyltransferase assessed as enzyme activity using lactose as substrate preincubated for 180 mins followed by lactose and UDP-Gal addition measured after 20 mins by malachite green dye-based assay
Neisseria meningitidis [2] = assay: (§1) Inhibition of Neisseria meningitidis alpha-1,4-galactosyltransferase assessed as consumption of donor UDP-Gal by measuring turnover rate at 0.1 to 100 uM using lactose as substrate preincubated with lactose for 10 mins followed by UDP-Gal addition measured after 20 mins by malachite green dye-based assay relative to total UDP-Gal used
Procedure, shortened: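 Pre-incubation 10 min at 30 °C of activated LgtC, inhibitor (10% DMSO final) and lactose 2 mM in 13 mM HEPES pH 7.0 with MnCl2 5 mM, CIP 10 U/mL, lysozyme 1 mg/mL, 0.01% Triton; reaction started with UDP-Gal 28 µM, 20 min at 30 °C; malachite green readout at 620 nm against UDP standards; triplicate.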

Neisseria meningitidis [3] = assay: Inhibition of Neisseria meningitidis alpha-1,4-galactosyltransferase at 0.1 to 100 uM using lactose as substrate preincubated with compoundfollowed by substrate/UDP-Gal addition measured after 20 min by malachite green dye-based assay
Procedure, shortened: (§2)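 Enzyme (DTT-activated) with MnCl2 5 mM, CIP 10 U/mL, lysozyme 1 mg/mL, 0.01% Triton, 13 mM HEPES pH 7.0 and inhibitor in DMSO (10% final) pre-incubated 10 min at 30 °C before UDP-Gal (28 µM) plus lactose (2 mM) added; 20 min at 30 °C; UDP read by malachite green at 620 nm versus UDP standard curve, background-corrected; triplicate.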

Neisseria meningitidis [4] = assay: Inhibition of Neisseria meningitidis alpha-1,4-galactosyltransferase assessed as rate constant for enzyme activity at 0.5 uM using lactose as substrate preincubated with substrate measured after 20 mins in presence of UDP-Gal
Procedure, shortened: (§3)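 Activity measured at a series of inhibitor concentrations (0.5-200 µM range overall) after pre-incubation with LgtC for 0, 5, 10, 20 and 30 min, using the pre-incubation protocols (lactose 2 mM, UDP-Gal 28 µM, 20 min at 30 °C, malachite green); % of DMSO control plotted semi-logarithmically versus pre-incubation time to give kobs; kobs versus concentration gave Ki and kinact; triplicate.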

Neisseria meningitidis [5] = assay: as §1, with “substrate preincubated for 10” for “substrate preincubated with lactose for 10”, “followed by substrate and UDP-Gal addition” for “followed by UDP-Gal addition”; procedure, shortened: as §2
[6] = (§4) Inhibition of Neisseria meningitidis alpha-1,4-galactosyltransferase assessed as enzyme activity using lactose as substrate preincubated for 0 to 30 mins measured after 20 mins in presence of UDP-Gal
Neisseria meningitidis [7] = assay: as §4
Neisseria meningitidis [8] = assay: Inhibition of Neisseria meningitidis alpha-1,4-galactosyltransferase assessed as rate constant for enzyme activity at 4 uM using lactose as substrate preincubated with substrate measured after 20 mins in presence of UDP-Gal; procedure, shortened: as §3
[9] = Inhibition of Neisseria meningitidis alpha-1,4-galactosyltransferase assessed as enzyme activity using lactose as substrate preincubated for 30 mins followed by lactose and UDP-Gal addition measured after 20 mins by malachite green dye-based assay
Bos taurus = species: Bos taurus; assay: Inhibition of bovine beta-1,4-galactosyltransferase at 0.1 to 50 uM using UDP as substrate after 20 mins by malachite green dye-based assay
Neisseria meningitidis [10] = assay: Binding affinity to Neisseria meningitidis alpha-1,4-galactosyltransferase assessed as covalent adduct formation at 50 uM by mass spectrometric analysis; conditions: TDE = time-dependent effect
Procedure, shortened: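 LgtC stock without DTT activation, diluted in 13 mM HEPES pH 7.0, incubated with inhibitor (100 or 50 µM, added in DMSO; 10% final DMSO) for 20 min at 30 °C; samples injected directly for electrospray MS to detect protein-inhibitor adducts.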

[11] = Inhibition of Neisseria meningitidis alpha-1,4-galactosyltransferase assessed as enzyme activity using lactose as substrate preincubated for 10 mins followed by lactose and UDP-Gal addition measured after 20 mins by malachite green dye-based assay; procedure, shortened: as §2
[12] = Inhibition of Neisseria meningitidis alpha-1,4-galactosyltransferase assessed as enzyme activity using lactose as substrate in presence of UDP-Gal measured after 20 min by malachite green dye-based assay
Procedure, shortened: (§5)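 No pre-incubation: DTT-activated LgtC with MnCl2 5 mM, CIP 10 U/mL, egg-white lysozyme 1 mg/mL, 0.01% Triton, 13 mM HEPES pH 7.0, lactose 2 mM, inhibitor in DMSO (10% final); started with UDP-Gal 28 µM, 20 min at 30 °C, 20-50% donor turnover. Malachite green read at 620 nm against a UDP calibration curve, background without acceptor subtracted, % of assay window; triplicate minimum; IC50 from sigmoidal fit.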

[13] = Inhibition of Neisseria meningitidis alpha-1,4-galactosyltransferase assessed as enzyme activity using lactose as substrate preincubated for 20 mins followed by lactose and UDP-Gal addition measured after 20 mins by malachite green dye-based assay
Neisseria meningitidis [14] = assay: as §1, with “in presence of” for “preincubated with lactose for 10 mins followed by”, “UDP-Gal” for “UDP-Gal addition”, “min” for “mins”, “total amount of” for “total”; procedure, shortened: as §5
Neisseria meningitidis [15] = assay: Inhibition of Neisseria meningitidis alpha-1,4-galactosyltransferase assessed as rate constant for enzyme activity at 25 uM using lactose as substrate preincubated with substrate measured after 20 mins in presence of UDP-Gal; procedure, shortened: as §3
Neisseria meningitidis [16] = assay: Inhibition of Neisseria meningitidis alpha-1,4-galactosyltransferase assessed as consumption of donor UDP-Gal by measuring turnover rate at 0.1 to 100 uM using lactose as substrate preincubated for 10 mins with UDP-Gal followed by lactose addition measured after 20 mins by malachite green dye-based assay relative to total amount of UDP-Gal used
Procedure, shortened: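 LgtC pre-incubated 10 min at 30 °C with inhibitor (DMSO, 10% final) and UDP-Gal 28 µM in 13 mM HEPES pH 7.0 with MnCl2 5 mM, CIP 10 U/mL, lysozyme 1 mg/mL, 0.01% Triton; lactose 2 mM then added, 20 min at 30 °C; malachite green absorbance at 620 nm converted via UDP calibration; triplicate.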

Neisseria meningitidis [17] = assay: Inhibition of Neisseria meningitidis alpha-1,4-galactosyltransferase assessed as consumption of donor UDP-Gal by measuring turnover rate at 0.1 to 50 uM using lactose as substrate preincubated for 60 mins followed by lactose and UDP-Gal addition measured after 20 mins by malachite green dye-based assay relative to total UDP-Gal used
Neisseria meningitidis [18] = assay: Inhibition of Neisseria meningitidis alpha-1,4-galactosyltransferase assessed as rate constant for enzyme activity at 50 uM using lactose as substrate preincubated with substrate measured after 20 mins in presence of UDP-Gal; procedure, shortened: as §3
[19] = Inhibition of Neisseria meningitidis alpha-1,4-galactosyltransferase assessed as enzyme activity using lactose as substrate preincubated for 5 mins followed by lactose and UDP-Gal addition measured after 20 mins by malachite green dye-based assay
Neisseria meningitidis [20] = assay: Inhibition of Neisseria meningitidis alpha-1,4-galactosyltransferase assessed as rate constant for enzyme activity at 10 uM using lactose as substrate preincubated with substrate measured after 20 mins in presence of UDP-Gal; procedure, shortened: as §3
[21] = Inhibition of Neisseria meningitidis alpha-1,4-galactosyltransferase assessed as enzyme activity using lactose as substrate preincubated for 60 mins followed by lactose and UDP-Gal addition measured after 20 mins by malachite green dye-based assay
Neisseria meningitidis [22] = assay: Inhibition of Neisseria meningitidis alpha-1,4-galactosyltransferase assessed as consumption of donor UDP-Gal by measuring turnover rate at 0.1 to 100 uM using lactose as substrate preincubated for 5 mins followed by lactose and UDP-Gal addition measured after 20 mins by malachite green dye-based assay relative to total UDP-Gal used

Structure (SMILES)	IC50 [1] [µM]	inhibition (Neisseria meningitidis [2]) [%]	inhibition (Neisseria meningitidis [3])	K (Neisseria meningitidis [4]) [min⁻¹]	inhibition (Neisseria meningitidis [5]) [%]	Ki [6] [µM]	Kinact (Neisseria meningitidis [7]) [min⁻¹]	K (Neisseria meningitidis [8]) [min⁻¹]	IC50 [9] [µM]	inhibition (Bos taurus)	IC50 [11] [µM]	IC50 [12] [µM]	IC50 [13] [µM]	inhibition (Neisseria meningitidis [14]) [%]	K (Neisseria meningitidis [15]) [min⁻¹]	inhibition (Neisseria meningitidis [16]) [%]	K (Neisseria meningitidis [18]) [min⁻¹]	IC50 [19] [µM]	K (Neisseria meningitidis [20]) [min⁻¹]	IC50 [21] [µM]	also measured
COc1ccc(/C=C2\C(=O)N(c3ccccc3)N=C2C(F)(F)F)cc1Br	5.5	23	inactive	0.006	25	4.4	0.0535	0.023	3.1	inactive	15.8	> 50	6.5	30	0.047	30	0.048	24	0.039	3.1	Activity (Neisseria meningitidis [10]): Tde; inhibition (Neisseria meningitidis [17]): 39%
O=C1/C(=C\c2cccc(OCc3ccccc3)c2)C(C(F)(F)F)=NN1c1ccccc1	6	23	inactive	0.002	25 to 41	46.3	0.104	0.007	17.6	inactive	> 50	> 100	38	29	0.033	29	0.068	> 50	0.011	9	inhibition (Neisseria meningitidis [22]): 30%
